According to ChEMBL document CHEMBL5154645, “Potent Anti-SARS-CoV-2 Activity by the Natural Product Gallinamide A and Analogues via Inhibition of Cathepsin L” (J Med Chem, 2022):
The source made the active and inactive calls. The calls are words filed in the database; no cut-off is given here.

Experiments:
Procathepsin L [1] = molecular target: T1, Procathepsin L (Homo sapiens, UniProt P07711); experiment: Inhibition of human recombinant Cathepsin L assessed enzyme activity using Z-FR-AMC as substrate at 416 nM incubated for 30 mins by fluorometric assay
How it was run: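 Recombinant human CatL at 50 pM was incubated with 416 nM compound for […] at 25 °C in 50 mM Na acetate pH 5.5, 5 mM DTT, 0.01% BSA, 1 mM EDTA. An equal volume of 5 μM Z-FR-AMC was then added. Fluorescence was read at 360/460 nm in triplicate wells and normalized to DMSO vehicle wells.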
Target sequence in this assay (P07711 114-333 limits assumed): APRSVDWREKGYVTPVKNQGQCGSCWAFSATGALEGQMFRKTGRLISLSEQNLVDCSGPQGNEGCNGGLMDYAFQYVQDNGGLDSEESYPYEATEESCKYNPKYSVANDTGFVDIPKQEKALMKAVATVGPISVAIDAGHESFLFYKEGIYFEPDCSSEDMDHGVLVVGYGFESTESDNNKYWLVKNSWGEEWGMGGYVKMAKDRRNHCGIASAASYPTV

Cathepsin S = Cathepsin S (Homo sapiens, UniProt P25774); experiment: Inhibition of human recombinant Cathepsin S assessed remaining activity using Z-FR-AMC as substrate incubated for 30 mins by fluorometric assay
How it was run: (§1)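 Recombinant human cathepsins: L, B, V and K at 1.11 nM, S at 4.44 nM. Each was preincubated 30 min at 25 °C with 3333 to 0.006 nM compound. Z-FR-AMC was added at 40 μM final. AMC release rate over 0–30 min was compared with DMSO (ex/em 360/460). IC50 from four technical replicates.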

Cathepsin K = molecular target: T2, Cathepsin K (Homo sapiens, UniProt P43235); experiment: Inhibition of human recombinant Cathepsin K assessed remaining activity using Z-FR-AMC as substrate incubated for 30 mins by fluorometric assay; how it was run: as §1
T2 sequence (P43235 whole entry): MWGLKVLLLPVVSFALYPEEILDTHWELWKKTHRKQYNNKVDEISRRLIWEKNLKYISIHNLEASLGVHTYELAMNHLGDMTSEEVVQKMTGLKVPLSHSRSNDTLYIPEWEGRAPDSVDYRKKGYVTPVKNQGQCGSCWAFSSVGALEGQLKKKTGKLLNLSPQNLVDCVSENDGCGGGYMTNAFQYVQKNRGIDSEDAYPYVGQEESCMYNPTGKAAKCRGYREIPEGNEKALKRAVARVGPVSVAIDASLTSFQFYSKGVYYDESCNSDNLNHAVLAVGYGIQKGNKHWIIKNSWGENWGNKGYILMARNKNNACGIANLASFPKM

Cathepsin B [2] = molecular target: T3, Cathepsin B (Homo sapiens, UniProt P07858); experiment: Inhibition of recombinant human Cathepsin B expressed in huamn A549 using Z-Phe-Arg-AMC as substrate incubated for 30 mins by fluorometric assay
How it was run: (§2)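 VeroE6 or A549 cells were lysed by sonication in 50 mM MES pH 6.0 with AEBSF, pepstatin A, EDTA and DTT; protein was quantified by BCA. An equal volume of 50 μM Z-Phe-Arg-AMC was then added. Activity was normalized to 0.2% DMSO wells.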

Cathepsin B [3] = molecular target: T3, Cathepsin B; experiment: Inhibition of human recombinant Cathepsin B assessed remaining activity using Z-FR-AMC as substrate incubated for 30 mins by fluorometric assay; how it was run: as §1
Cathepsin B [4] = molecular target: T3, Cathepsin B; experiment: Inhibition of recombinant human Cathepsin B in African green monkey Vero E6 using Z-Phe-Arg-AMC as substrate for 30 mins by fluorometric assay; type: cell-based; how it was run: as §2
Cathepsin B [5] = molecular target: T3, Cathepsin B; experiment: Inhibition of human recombinant Cathepsin B assessed as Kinact using Z-FR-AMC as substrate inubated for 30 mins by fluorometric assay
Procathepsin L [6] = molecular target: T1, Procathepsin L; experiment: Inhibition of human recombinant Cathepsin L assessed as Kinact using Z-FR-AMC as substrate inubated for 30 mins by fluorometric assay
How it was run: (§3)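 Human CatL, human CatB or mouse CatL at 1 nM, at 25 °C in pH 5.5 Na acetate/DTT/EDTA/NaCl buffer. Reactions held 40 μM Z-FR-AMC and 555.56 to 0.01 nM compound, in quadruplicate. Product formation was measured at 6 min intervals for 1 h and normalized to DMSO wells. kobs came from inactivation curves. kinact and KIapp were obtained by nonlinear regression of kobs = kinact[I]/(KIapp + [I]); their ratio was then calculated.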
Target sequence in this assay (P07711 114-333 limits assumed): as the sequence (P07711 114-333 limits assumed) above

SARS-CoV-2 [7] = experiment: Antiviral activity against SARS-CoV-2 infected in African green monkey Vero E6 cells assessed as inhibition of viral infection pre incubated for 30 minutes followed by viral infection and measured after 72 hrs by Nucblue dye based fluorometric analysis; type: functional, organism-based; conditions: Severe acute respiratory syndrome coronavirus 2, Vero C1008
Procathepsin L [8] = molecular target: T1, Procathepsin L; experiment: Inhibition of recombinant human Cathepsin L in African green monkey Vero E6 at 20 uM using Z-Phe-Arg-AMC as substrate for 30 mins by fluorometric assay; type: cell-based; how it was run: as §2
Target sequence in this assay (P07711 114-333 limits assumed): as the sequence (P07711 114-333 limits assumed) above

SARS-CoV-2 [9] = experiment: Anti viral activity against SARS-CoV-2 infected in African green monkey veroE6 assessed as reduction in viral load; type: functional, Severe acute respiratory syndrome coronavirus 2, Vero E6
SARS-CoV-2 [10] = experiment: Antiviral activity against SARS-CoV-2 infected in Vero E6 cells assessed as inhibition of viral entry at 0.5 uM and measured after 24 hrs post infection by Alexa Fluor 488 and Hoechst dye based fluorescence microscopy; type: functional, organism-based; conditions: Severe acute respiratory syndrome coronavirus 2
Procathepsin L [11] = molecular target: T1, Procathepsin L; experiment: Binding affinity to Cathepsin L in African green monkey VeroE6 cell lysates assessed as covalent adducts by quantitative mass spectrometry; type: subcellular; conditions: Vero E6
How it was run: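 VeroE6 cells at 80–90% confluence were treated with 10 μM compound for 1 h in triplicate, washed with DPBS, and lysed in 4% sodium deoxycholate buffer. Lysates were digested to peptides and analysed by nanoflow LC-MS/MS. Covalent CatL adducts were identified by targeted MS/MS at 1% FDR.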
Target sequence in this assay (P07711 114-333 limits assumed): as the sequence (P07711 114-333 limits assumed) above

SARS-CoV-2 [12] = experiment: Antiviral activity against SARS-CoV-2 infected in human MRC5 cells expressing ACE2/TMPRSS2 assessed as inhibition of viral entry at 32 uM; type: functional, organism-based; conditions: Severe acute respiratory syndrome coronavirus 2
SARS-CoV-2 [13] = experiment: Antiviral activity against SARS-CoV-2 infected in human HEK293 cells expressing TMPRSS2 as inhibition of viral entry; type: functional, organism-based; conditions: Severe acute respiratory syndrome coronavirus 2
Procathepsin L [14] = molecular target: T1, Procathepsin L; experiment: Inhibition of human recombinant Cathepsin L assessed as Apparent inhibition constant using Z-FR-AMC as substrate […] by fluorometric assay; conditions: read-out: Ki(app)
Target sequence in this assay (P07711 whole entry): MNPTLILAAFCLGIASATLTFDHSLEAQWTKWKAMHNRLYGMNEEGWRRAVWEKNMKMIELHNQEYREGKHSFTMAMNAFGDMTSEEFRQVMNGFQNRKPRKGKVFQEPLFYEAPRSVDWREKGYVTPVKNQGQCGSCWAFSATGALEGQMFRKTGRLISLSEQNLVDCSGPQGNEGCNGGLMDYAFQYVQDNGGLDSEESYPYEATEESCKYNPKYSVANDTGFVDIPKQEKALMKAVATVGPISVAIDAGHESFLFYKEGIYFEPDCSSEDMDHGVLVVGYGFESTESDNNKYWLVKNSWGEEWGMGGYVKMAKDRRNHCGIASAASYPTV

Cathepsin L2 = molecular target: T4, Cathepsin L2 (Homo sapiens, UniProt O60911); experiment: Inhibition of human recombinant Cathepsin V assessed remaining activity using Z-FR-AMC as substrate incubated for 30 mins by fluorometric assay; how it was run: as §1
T4 sequence (O60911 whole entry): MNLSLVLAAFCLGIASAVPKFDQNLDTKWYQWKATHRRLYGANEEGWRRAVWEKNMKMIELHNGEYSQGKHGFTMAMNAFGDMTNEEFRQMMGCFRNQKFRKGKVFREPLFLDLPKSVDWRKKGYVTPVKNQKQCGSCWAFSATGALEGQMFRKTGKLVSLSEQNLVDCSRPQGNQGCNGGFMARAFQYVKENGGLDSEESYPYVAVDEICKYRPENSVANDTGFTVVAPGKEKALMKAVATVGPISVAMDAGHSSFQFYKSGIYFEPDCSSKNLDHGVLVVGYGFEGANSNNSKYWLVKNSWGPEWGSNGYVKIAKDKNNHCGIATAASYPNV

SARS-CoV-2 [15] = experiment: Synergistic antiviral activity against SARS-CoV-2 infected in human HEK293 cells expressing TMPRSS2 as inhibition of viral entry in presence of Na-famostat mesylate; type: functional, organism-based; conditions: Severe acute respiratory syndrome coronavirus 2
Procathepsin L [16] = molecular target: T5, Procathepsin L (Mus musculus, UniProt P06797); experiment: Inhibition of mouse Cathepsin L assessed as Apparent inhibition constant using Z-FR-AMC as substrate inubated for 30 mins by fluorometric assay; conditions: read-out: Ki(app); how it was run: as §3
T5 sequence (P06797 whole entry): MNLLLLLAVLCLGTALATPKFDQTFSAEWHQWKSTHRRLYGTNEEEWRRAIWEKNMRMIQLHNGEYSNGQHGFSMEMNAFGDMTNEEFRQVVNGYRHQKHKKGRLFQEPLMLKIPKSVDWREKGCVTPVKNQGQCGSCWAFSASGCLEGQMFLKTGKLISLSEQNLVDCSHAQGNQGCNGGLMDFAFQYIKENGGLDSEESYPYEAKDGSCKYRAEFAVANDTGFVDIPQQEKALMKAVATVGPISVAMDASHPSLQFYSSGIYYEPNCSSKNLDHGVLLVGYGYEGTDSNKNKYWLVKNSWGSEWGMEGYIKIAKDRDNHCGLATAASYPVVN

SARS-CoV-2 [17] = experiment: Antiviral activity against SARS-CoV-2 infected in African green monkey Vero E6 cells assessed as inhibition of viral entry at 0.5 uM pretreated for 30 mins with cells followed by viral infection and measured after 24 hrs post infection by Alexa Fluor 488 and Hoechst dye based fluorescence microscopy; type: functional, organism-based; conditions: Severe acute respiratory syndrome coronavirus 2
Cathepsin B [18] = molecular target: T3, Cathepsin B; experiment: Inhibition of human recombinant Cathepsin B assessed as Apparent inhibition constant using Z-FR-AMC as substrate inubated for 30 mins by fluorometric assay; conditions: read-out: Ki(app); how it was run: as §3
[19] = molecular target: T6, Procathepsin L (Mus musculus) (UniProt P06797); experiment: Inhibition of mouse Cathepsin L assessed as Kinact using Z-FR-AMC as substrate inubated for 30 mins by fluorometric assay; how it was run: as §3
T6 sequence (whole entry): T5 sequence (P06797 whole entry)

Vero C1008 = experiment: Cytotoxicity against cells African green monkey Vero E6 cells incubated for 24 to 72 hrs by alamar blue assay; type: toxicity, cell-based; conditions: chlorocebus sabaeus, time 24-72 hrs
How it was run: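 VeroE6 cells in DMEM with 10% FCS were seeded at 5 × 10^4 per well. After adherence, cells were given varying compound concentrations for 24 or 72 h at 37 °C, 5% CO2. Alamar Blue HS was added for a further 2–4 h. Viability was read as fluorescence at ex/em 560/590 nm.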

[20] = molecular target: T6, Procathepsin L (Mus musculus); experiment: Inhibition of mouse Cathepsin L assessed as ratio of Kinact/Kiapp using Z-FR-AMC as substrate inubated for 30 mins by fluorometric assay; how it was run: as §3
Procathepsin L [21] = molecular target: T1, Procathepsin L; experiment: Inhibition of human recombinant Cathepsin L assessed as ratio of Kinact/Kiapp using Z-FR-AMC as substrate inubated for 30 mins by fluorometric assay
Target sequence in this assay (P07711 114-333 limits assumed): as the sequence (P07711 114-333 limits assumed) above

Cathepsin B [22] = molecular target: T3, Cathepsin B; experiment: Inhibition of human recombinant Cathepsin B assessed as ratio of Kinact/Kiapp using Z-FR-AMC as substrate inubated for 30 mins by fluorometric assay; how it was run: as §3

Sequence of Cathepsin S (P25774 whole entry): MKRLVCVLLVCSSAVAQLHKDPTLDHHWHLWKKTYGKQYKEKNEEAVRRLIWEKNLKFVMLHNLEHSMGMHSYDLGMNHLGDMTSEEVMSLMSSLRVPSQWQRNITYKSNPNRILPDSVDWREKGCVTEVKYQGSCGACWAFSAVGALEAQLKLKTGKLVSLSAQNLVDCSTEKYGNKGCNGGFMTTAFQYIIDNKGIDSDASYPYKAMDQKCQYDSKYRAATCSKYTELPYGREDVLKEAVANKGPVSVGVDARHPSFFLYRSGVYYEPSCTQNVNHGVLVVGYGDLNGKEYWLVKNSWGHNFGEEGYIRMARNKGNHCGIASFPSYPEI

SMILES | IC50 (Cathepsin S) [nM] | IC50 (Cathepsin K) [nM] | IC50 (Cathepsin B [3]) [nM] | Kinact (Cathepsin B [5]) | Kinact (Procathepsin L [6]) | EC50 (SARS-CoV-2 [7]) [nM] | Ki (Procathepsin L [14]) [nM] | IC50 (Cathepsin L2) [nM] | Ki (Procathepsin L [16]) [nM] | Ki (Cathepsin B [18]) [nM] | Kinact [19] | CC50 (Vero C1008) [nM] | Ratio [20] | also measured
COC1=CC(=O)N(C(=O)/C=C/[C@H](C)NC(=O)[C@H](CC(C)C)NC(=O)[C@H](Cc2ccccc2)NC(=O)[C@H](CC(C)C)N(C)C)[C@H]1Cc1c[nH]c2ccccc12 |  |  |  |  |  |  |  |  |  |  |  |  |  | inhibition (Procathepsin L [1]): 90%
CC[C@H](C)[C@@H](C(=O)O[C@@H](CC(C)C)C(=O)N[C@@H](CC(C)C)C(=O)N[C@@H](C)/C=C/C(=O)N1C(=O)C=C(OC)[C@@H]1C)N(C)C [GALLINAMIDE A] | 0.367 | 79.6 | 7.34 | 6.27 10^-4/s | 4.75 10^-3/s | 28 | 7.95 | 697 | 5.29 | 117 | 5.69 10^-3/s | > 100000 | 1.07 10^6/s/M | inhibition (Cathepsin B [2]): Active; inhibition (Cathepsin B [4]): Active; inhibition (Procathepsin L [8]): Active; IC90 (SARS-CoV-2 [9]): 88 nM; Activity (SARS-CoV-2 [10]): Active; Activity (Procathepsin L [11]): Active; Activity (SARS-CoV-2 [12]): Active; Activity (SARS-CoV-2 [13]): Active; Activity (SARS-CoV-2 [15]): Active; Activity (SARS-CoV-2 [17]): Active
COC1=CC(=O)N(C(=O)/C=C/[C@H](CCc2ccccc2)NC(=O)[C@H](CC(C)C)NC(=O)[C@H](CC(C)C)NC(=O)[C@H](C(C)C)N(C)C)[C@H]1Cc1c[nH]c2ccccc12 | 0.224 | 1.5 | 0.149 | 1.89 10^-3/s | 9.85 10^-3/s | 920 | 11.8 | 419 | 4.15 | 238 | 9.6 10^-3/s | > 100000 | 2.31 10^6/s/M | Ratio (Procathepsin L [21]): 8.35 10^5/s/M; Ratio (Cathepsin B [22]): 7.94 10^3/s/M
